Reference: PMC5634372 (International Journal of Nanomedicine, 2017)

What was measured:
[1] = system: xenograft model of colon cancer; settings: cited from earlier work
MDA-MB-231 xenografts = assay: Xenograft model of TNBC, tumor growth; assay type: in vivo, SCID mice; settings: 10 mg/kg iv twice a week for 2 weeks, vs vehicle control
Procedure, shortened: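 Female SCID mice (7–8 weeks) given s.c. rear-flank 1×10^6 MDA-MB-231 cells in 0.1 mL 50% Matrigel. At 100 mm3, randomized (eight per group). Dosed via tail vein twice weekly for 2 weeks with free or SMA-micelle test compound, or vehicle (100 μL; SMA in NaOH, pH 7.4). Tumor volume (L×W×H) by electronic calipers, two independent measurements bi-weekly. Euthanized day 24.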

TNBC cell lines = settings: cited from earlier work

In the case of COc1cc(C=C2CN(C)CC(=Cc3cc(OC)c(OC)c(OC)c3)C2=O)cc(OC)c1OC [RL71, 3,5-bis(3,4,5-trimethoxybenzylidene)-1-methylpiperidine-4-one], the body weight ([1]; 4 mg/kg, after 15 days) is listed as “nonsignificant loss of body weight”, the tumor growth ([1]; 4 mg/kg/day intraperitoneally for 14 days) is listed as “significantly suppressed tumor growth” and the “liver or spleen weight” value ([1]; intraperitoneal administration for 2 weeks) is listed as “did not alter liver or spleen weight”. The “growth rate of colon tumors following treatment” value ([1]; over 15 days, 4 mg/kg/day ip) was 400%, the tumor growth (MDA-MB-231 xenografts) was “unable to suppress tumor growth” and the “apoptosis and cell cycle effect” value (TNBC cell lines; 1 µM, several TNBC cell lines) was “induced apoptosis and elicited G2/M phase cell cycle arrest”. For the same molecule, the “cytotoxic potency relative to curcumin” value (TNBC cell lines; greater than curcumin) was 20 fold.
